Screens as filed in PubChem.
CRFR2-BP antag: antagonists of CRF-BP/CRF-R2 complex, primary screen, cell-based, HEK293, calcium dye fluorescence, uHTS | hit rate 0.59% among 350,000 | inhibition, % at 11.8 µM | CRF-induced calcium fluorescence;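 active = inhibition of the ligand-induced calcium signal above about 50% at the single tested concentration, limit read from the data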
CRFR2-BP ag: agonists of CRF-BP/CRF-R2 complex, primary screen, cell-based, HEK293, calcium dye fluorescence, uHTS; CRF-binding protein / CRF receptor 2 complex (human); calcium dye fluorescence (FLIPR); percent of saturating CRF peptide response; activation, % at 13.2 µM; hit rate 0.46% among 350,000; AID 588473, 2011;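 active = activation of at least 50%, plus an integration ratio under a set limit after plate pattern correction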;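 note: plate controls were neutral control wells without compound for no effect and CRF at EC100 for full effect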
DDE Tn6 FP inh: inhibitors of Tn6 peptide binding to fibrin DD(E), primary screen, biochemical, fluorescence polarization, human fibrin, Tn6 probe | Fibrinogen beta chain (Homo sapiens), P02675 | Fibrin DD(E) TRITC-Tn6 fluorescence polarization displacement | inhibition, % at 8.3 µM | hit rate 0.21% among 370,000;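 active = inhibition above a per-campaign cutoff: mean of compounds within control limits plus 3 SD, cut at about 15% in these data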;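 note: 0% = median of all compound wells on the plate and 100% = blocking peptide control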
Target sequence (P02675 whole entry, looked up): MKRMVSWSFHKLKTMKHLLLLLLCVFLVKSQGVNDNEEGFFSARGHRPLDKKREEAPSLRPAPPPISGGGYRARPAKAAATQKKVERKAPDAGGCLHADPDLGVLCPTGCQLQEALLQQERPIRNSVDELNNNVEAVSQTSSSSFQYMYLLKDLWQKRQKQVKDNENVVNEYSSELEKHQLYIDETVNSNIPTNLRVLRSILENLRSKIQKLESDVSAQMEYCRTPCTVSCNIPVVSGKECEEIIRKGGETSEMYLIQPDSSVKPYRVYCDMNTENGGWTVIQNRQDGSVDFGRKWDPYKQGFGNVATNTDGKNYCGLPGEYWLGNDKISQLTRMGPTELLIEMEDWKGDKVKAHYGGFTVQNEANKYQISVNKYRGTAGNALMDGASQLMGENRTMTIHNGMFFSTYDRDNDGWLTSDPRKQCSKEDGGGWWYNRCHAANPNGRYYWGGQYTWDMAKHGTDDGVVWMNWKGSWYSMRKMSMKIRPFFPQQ
Tn7 DDE FP: inhibitors of Tn7 peptide binding to fibrin DD(E), primary screen, biochemical, fluorescence polarization, human fibrin, Tn7 probe; inhibition, % at 8.3 µM; Fibrinogen beta chain (Homo sapiens), P02675; FP displacement of FITC-Tn7 peptide from fibrin DD(E); 0% = median of compound wells per plate; hit rate 0.13% among 370,000; AID 720508, 2013;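 active = inhibition above the mean of compounds falling within the control limits plus 3 SD of them, cut at about 14% in these data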;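 note: 0% = plate median of compound wells and 100% = 10 µM Aha-Tn7 peptide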
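Assay system: Human clot-derived fibrin DD(E) complex | Buffer or medium: Tris/NaCl/CaCl2 buffer, pH 7.8 | Repeats: One replicate per compound | Benchmarks: Aha-Tn7 high control | Measure: % inhibition scaled between sample-field median and high-control FP | Schedule: 10 min plus 3 h, room temperature | Signal: Fluorescence polarization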
The depositor's hits bear a star; . = not tested or not shown; ! = not confirmed by another sample. Sampled rows, rich in hits. Any-hit rate of the full collection: about 1.2%.

SMILES	CRFR2-BP antag	CRFR2-BP ag	DDE Tn6 FP inh	Tn7 DDE FP
Cc1ccc(C)c(NC(=O)Cn2cnc3c(oc4ccccc43)c2=O)c1	52.3*	-4.3	-2.5	2.0
COC(=O)[C@]12C[C@H](CC(=O)NCC34CC5CC(CC(C5)C3)C4)C(=O)N(Cc3ccco3)C1=C[C@H](C1CCCC1)O[C@@H]2C	.	.	-5.1	-3.1
O=C1c2cccc3c(N4CCCCC4)ccc(c23)C(=O)N1CCO	-153.9	118.2*	7.9	-3.4
COc1ccc(/C=C2\SC(=S)N(CCC(=O)N3CCCCC3)C2=O)cc1	-9.9	-0.3	-1.1	1.3
COC(=O)[C@H](CC(C)C)N(CCc1cn(Cc2ccc(C)cc2)nn1)S(=O)(=O)c1ccc(F)cc1Br	.	.	-6.6	2.1
O=C(NCCN1CCC(Cc2ccccc2)CC1)C1CCCN(S(=O)(=O)c2ccc([N+](=O)[O-])cc2)C1 (stereo not drawn)	.	.	3.9	7.8
CC(NC(=O)c1ccccc1F)C12CC3CC(CC(C3)C1)C2 (stereo not drawn)	-1.4	-0.7	0.5	-2.5
CN1CC=C2C(C#N)=C(N)C(C#N)(C#N)C(c3ccsc3)C2C1 (stereo not drawn)	-15.5	31.9	15.0	5.4
COc1cccc(N=Cc2c(O)n(-c3cccc(C)n3)c(=O)c3ccccc23)c1	5.1	0.0	-5.5	-6.3
CC(=O)Oc1cccc(N2C(=O)C3C4C=CC(C4)C3C2=O)c1 (stereo not drawn)	7.3	-1.7	1.3	1.2
COC(=O)C1CN(CCO)CCS(=O)(=O)N1Cc1cccc(Cl)c1 (stereo not drawn)	.	.	-0.4	-8.4
CCCCC(=O)Nc1ccc(C(=O)Nc2ccc(OC)cc2[N+](=O)[O-])cc1	-164.9	116.9*	-0.1	6.4
CN(C(=O)COC(=O)C(Cc1ccccc1)NC(=O)c1ccccc1)c1ccccc1 (stereo not drawn)	17.5	1.0	7.6	5.2
Cc1nnc(SCc2nnc(-c3ccccc3Br)o2)n1-c1ccccc1	-0.2	0.9	3.6	1.8
Cc1ccc(S(=O)(=O)NCC2CN(S(=O)(=O)c3ccc(C)cc3)c3ccccc3C(=O)N2c2ccc(F)cc2)cc1 (stereo not drawn)	.	.	-0.1	-8.7
Brc1ccccc1-c1nnc(CSc2nnnn2-c2ccccc2)o1	111.5*	-0.1	0.6	-3.1
C/C(=N\NC(=O)Cc1ccccc1)c1ccc(Br)s1	-4.2	0.9	2.3	-2.7
Cc1cccc(S(=O)(=O)c2c(N)n(Cc3ccco3)c3nc4ccccc4nc23)c1	-93.4	96.9*	-0.5	8.1
COc1cc(-c2cc(C(=O)Nc3c(Cl)cc(Cl)cc3Cl)c3ccccc3n2)cc(OC)c1OC	17.8	-2.1	8.5	-1.6
C=C(C)C(=O)Oc1ccc(N2C(=O)[C@@H]3C4C=CC(C4)[C@@H]3C2=O)cc1	60.8*	-0.7	-1.2	-3.9
CCC(C)(C(=O)NC1CCCC1)N(Cc1cccs1)C(=O)Cc1cccs1 (stereo not drawn)	-6.5	-0.8	6.3	-1.7
COc1ccc(CN(C(=O)c2ccc(C)cc2)C2CCS(=O)(=O)C2)cc1 (stereo not drawn)	63.7*	0.5	-2.3	1.1
O=C(CCCc1cccs1)Nc1ccc2c(c1)OCO2	58.5*	1.8	-0.5	-0.5
CCn1c(=O)n2n(c1=O)[C@]1(C=C(C)C2)CN(Cc2ccc(OC)cc2OC)C(NC(=O)c2ccccc2)=N1	.	.	-9.5	-8.6
CCC/C(=N\NC(=O)C1CC1)c1ccccc1	65.4*	-1.6	-0.2	0.9
O=c1c(/C=C(\O)c2ccccc2)nc2ccccc2n1-c1ccccc1	-79.8	155.9*	0.2	1.1
CCOC(=O)c1sc(NC(=O)CSc2n[nH]c(-c3ccccc3)n2)c(C#N)c1C	0.4	20.1	5.2	9.0
CCC(C)c1ccc(S(=O)(=O)N2CCN(CC(O)COCC3CCCO3)CC2)cc1 (stereo not drawn)	64.3*	0.8	-2.7	2.1
